Bioassay records: PubChem BioAssay, The Scripps Research Institute Molecular Screening Center
ABHD4 inh – ABHD4 inhibitors, primary screen, biochemical, fluorescence polarization, mouse | inhibition, % at 8.92 µM | actives 0.54% (n = 370,000) | AID 720543, 2013 | (Lyso)-N-acylphosphatidylethanolamine lipase (Mus musculus), Q8VD66 | purified mABHD4, FP-Rh probe fluorescence polarization;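 active = inhibition exceeding the mean over every tested compound plus 3 SD, cut at about 30% in these data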
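Assay system: mouse ABHD4 enzyme, wild type / Also added: fluorescent activity-based probe FP-Rh / Doses: single nominal dose of 8.92 µM, 0.89% DMSO final / Timing: 45 min compound pre-incubation plus 60 min probe step, 25 °C / Signal: FP readout, ex 525 nm / em 598 nm / Control set: S159A mutant/DMSO as 100%, compound-well median as 0%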
HTRA1 inhibitor – HTRA1 serine protease inhibitors, primary screen, biochemical, fluorescence polarization, HTS | Q92743 | recombinant HTRA1, FP-rhodamine activity-based probe | inhibition, % at 5.96 µM | actives 0.5% (n = 340,000) | AID 504803, 2011; in the data active = inhibition above about 36%
Target sequence (Q92743 whole entry, looked up): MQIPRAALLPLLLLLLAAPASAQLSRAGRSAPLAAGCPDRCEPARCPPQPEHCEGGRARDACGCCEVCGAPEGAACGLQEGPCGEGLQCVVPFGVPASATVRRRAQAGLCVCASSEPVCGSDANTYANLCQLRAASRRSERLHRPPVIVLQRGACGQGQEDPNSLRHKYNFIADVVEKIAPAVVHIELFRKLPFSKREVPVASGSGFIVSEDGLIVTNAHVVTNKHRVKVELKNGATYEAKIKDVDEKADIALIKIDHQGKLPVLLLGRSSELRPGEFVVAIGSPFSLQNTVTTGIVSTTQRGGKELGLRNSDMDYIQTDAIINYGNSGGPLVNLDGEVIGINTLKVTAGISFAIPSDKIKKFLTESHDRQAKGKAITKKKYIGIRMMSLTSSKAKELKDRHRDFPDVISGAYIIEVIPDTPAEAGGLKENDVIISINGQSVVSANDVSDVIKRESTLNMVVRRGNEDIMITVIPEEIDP
PRMT1 FP inh – PRMT1 methyltransferase inhibitors, primary screen, biochemical, fluorescence polarization. Protein arginine N-methyltransferase 1 (Homo sapiens), Q99873. recombinant PRMT1, activity-based probe fluorescence polarization. inhibition, % at 2.79 µM. actives 1.3% (n = 370,000). AID 652257, 2013;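 active = inhibition above about 21% made by adding two undisclosed values, limit read from the data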
SIAE primary – human SIAE inhibitors, primary screen, biochemical, fluorescence polarization, FP-Rh probe, 1536-well HTS. Sialate O-acetylesterase (Homo sapiens), Q9HAT2. SIAE FP-Rh probe binding. inhibition, % at 9.66 µM. actives 0.69% (n = 370,000). AID 1053197, 2014;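 active = inhibition above a cutoff: mean of compounds within the control limits plus 3 SD of those, cut at about 17% in these data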
TCR CD3 inh – inhibitors of human TCR-CD3 interaction, primary screen, biochemical, fluorescence, TAMRA-labeled TCR probe; actives 0.37% (n = 360,000); inhibition, % at 9.4 µM; in the data active = inhibition above about 19%;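 also: recombinant mutant TCR 2C K166C tagged with TAMRA read by polarization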
PAD4 inh – human PAD4 inhibitors, primary screen, biochemical, fluorescence polarization, 1536-well format | Protein-arginine deiminase type-4 (Homo sapiens), Q9UM07 | recombinant PAD4, RCA probe fluorescence polarization | inhibition, % at 6.36 µM | actives 0.41% (n = 330,000) | AID 485272, 2010;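 active = percent inhibition above a cutoff equal to the mean of all tested compounds plus 3 SD, cut at about 15% in these data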
SIAE inh conf – human SIAE inhibitors, retest, confirmation, biochemical, fluorescence polarization, FP-Rh probe, triplicate. shares compounds with SIAE primary. SIAE FP-Rh activity-based probe. inhibition, % at 9.66 µM. actives 13% (n = 2,300). AID 1117263, 2014;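 active = mean inhibition of the replicates above the hit cutoff set in the primary screen, cut at about 17% in these data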;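 also: inhibitors lower polarization as more probe stays unbound to SIAE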
Of the large screens only hits and unclear results are named; the others gave an inactive call (follow-up assays come after a bar, where shown). An excerpt weighted towards active compounds, which were near 2.9% of everything screened.

Cc1ccc(NC(=S)c2ccc(N(C)C)cc2)cc1	SIAE primary 17 | SIAE inh conf inactive
O=C(CSc1ccccn1)Nc1ccc(NC(=O)CSc2ccccn2)cc1	none
COc1ccc(NC(=O)NC(C)(C(F)(F)F)C(F)(F)F)cc1	none
COc1ccc(/C=N/Nc2nc(-c3ccc(Cl)cc3)cc(C(F)(F)F)n2)cc1OC	SIAE primary 20 | SIAE inh conf inactive
CCC(C(=O)O)N1C(=O)/C(=C/c2cccn2C)SC1=S (centres undefined)	none
Cc1[nH]c2ccccc2c1CC(=O)Nc1ccc(Nc2cccnc2)c(-c2ccc(OC(F)(F)F)cc2)c1	none (no result: HTRA1 inhibitor, PAD4 inh)
O=C(OCc1cn(Cc2ccc(C(F)(F)F)cc2)nn1)N1CCCC1	none (no result: HTRA1 inhibitor, TCR CD3 inh, PAD4 inh)
NC(=S)N/N=C/c1ccccc1[N+](=O)[O-]	none
Cc1ccc(C)c(Cn2cnc3c(cnn3C(C)(C)C)c2=O)c1	SIAE primary 22 | SIAE inh conf inactive
O=c1/c(=C/c2ccc(O)c([N+](=O)[O-])c2)sc2nc3ccccc3n12	none (no result: HTRA1 inhibitor, PAD4 inh)
COC(=O)CCC(=O)N1C2=NC3=C(C(=O)N(Cc4ccc5c(c4)OCO5)C3=O)C3N(C)c4ccccc4[C@]23C[C@H]1CO (some centres undefined)	none (no result: HTRA1 inhibitor, TCR CD3 inh, PAD4 inh)
CN(Cc1nccn1C)C(=O)c1cc(COc2cccc(C(F)(F)F)c2)on1	none
CCCCNC(=O)O[C@@H]1C[C@H]2CCCC(=O)N3CC[C@@H](C1)[C@@H]23	none
S=c1[nH]ncn1/N=C/c1ccccn1	SIAE primary 17 | SIAE inh conf inactive
Cc1ccc([N+](=O)[O-])cc1NC(=O)C1CCN(S(C)(=O)=O)CC1	SIAE primary 20 | SIAE inh conf inactive
O=S(=O)(c1ccc(NC(=S)N/N=C/c2cccc(Oc3ccccc3)c2)cc1)N1CCOCC1	none
CCc1ccc(NC(=O)Nc2ccc3c(c2)N(C)C(=O)CS3)cc1	SIAE primary 24 | SIAE inh conf inactive
CCC(=O)Nc1ccc2c(c1)C(=O)N(C)[C@@H]1CC[C@@H](CC(=O)NCc3ccc(OC)cc3)O[C@H]1CO2	none (no result: HTRA1 inhibitor, TCR CD3 inh, PAD4 inh)
COC(=O)[C@]12C[C@H](CC(=O)NCc3ccc(C)o3)C(=O)N(CCc3ccc(OC)c(OC)c3)C1=C[C@H](C(C)C)O[C@@H]2C1CC1	none (no result: HTRA1 inhibitor, TCR CD3 inh, PAD4 inh)
C=CCNC(=S)NNC(=O)c1cccn(Cc2ccc(Cl)c(Cl)c2)c1=O	none
Cc1cc(N=Cc2c(O)n(-c3cccc(C(F)(F)F)c3)c(=O)c3ccccc23)no1	SIAE primary 21.2 | SIAE inh conf inactive
Cc1ccc(C(=O)OC(C)C(=O)Nc2ccc(S(N)(=O)=O)cc2)cc1S(=O)(=O)N1CCOCC1 (centres undefined)	none
COc1ccc(NC(=O)c2cc3c(-c4ccc(OC)c(OC)c4)nn(C)c3s2)cc1OC	SIAE primary 18.8 | SIAE inh conf inactive
Cc1ccccc1NC(=O)COC(=O)C1(C)CC1(Cl)Cl (centres undefined)	SIAE primary 18.7 | SIAE inh conf inactive
CC(=O)Nc1ccc(NC(=O)c2ccccc2C)cc1	SIAE primary 18.2 | SIAE inh conf inactive
CCCC(=NCc1ccccc1)C1=C(O)C(C(=O)OC)C(C)(C)CC1=O (centres undefined)	none
CN(Cc1cn(Cc2ccccc2)nn1)S(=O)(=O)c1ccc(F)cc1Br	none (no result: HTRA1 inhibitor, TCR CD3 inh, PAD4 inh)
Cn1cc(S(=O)(=O)N2CCN(c3ccccc3)CC2)c(=O)n(C)c1=O	SIAE primary 60 | SIAE inh conf inactive
COc1cc(/C=C2\SC(=S)N(C(C(=O)O)c3ccccc3)C2=O)ccc1O (centres undefined)	none
CCOC(=O)c1cccc(NC(=O)CN(C)S(=O)(=O)c2ccco2)c1	none (no result: HTRA1 inhibitor, TCR CD3 inh, PAD4 inh)
Cc1ccc(SCc2cn3cc(Cl)ccc3n2)cc1	none
CCC1CCC(N2CCN(c3ccc(F)cc3)CC2)CC1 (centres undefined)	SIAE primary 17 (no result: PAD4 inh) | SIAE inh conf inactive
CN(C)CCN(C(=O)C1CCN(S(=O)(=O)c2cccs2)CC1)c1nc2c(F)cccc2s1	SIAE primary 19 | SIAE inh conf inactive
CCCCN1CN2Cc3ccccc3C2CS1(=O)=O (centres undefined)	none (no result: HTRA1 inhibitor, TCR CD3 inh, PAD4 inh)
C=CCNC(=O)c1ccc(-c2nc3ccccc3nc2-c2ccccc2)cc1	SIAE primary 32.9 | SIAE inh conf inactive
COc1ccc(/C=C2\CC3(OC(=O)c4cccc(F)c4)CCCN2C3)cc1 (centres undefined)	none (no result: HTRA1 inhibitor, TCR CD3 inh, PAD4 inh)
O=C(CSc1nnc(SCc2ccccc2Cl)s1)N/N=C/c1c[nH]c2ccccc12	SIAE primary 28 | SIAE inh conf inactive
Cc1ccc(NC(=O)c2ccc(S(=O)(=O)N(C)c3ccccc3)cc2)cc1S(=O)(=O)N1CCOCC1	SIAE primary 18 (no result: PAD4 inh) | SIAE inh conf inactive
CCn1c(Cc2cccs2)nnc1SCC(=O)Nc1ccccc1-c1ccccc1	none (no result: HTRA1 inhibitor, TCR CD3 inh, PAD4 inh)
COc1ccccc1CNC(=O)NNC(=O)CCn1nc(C)c([N+](=O)[O-])c1C	none (no result: HTRA1 inhibitor, TCR CD3 inh, PAD4 inh)
C[C@@H](c1ccccc1)N1C[C@@H](COCc2ccccc2)Oc2cc(N3CC[C@@H](N(C)C)C3)ccc2S1(=O)=O	SIAE primary 17.6 (no result: HTRA1 inhibitor, PAD4 inh) | SIAE inh conf inactive
O=C(Nc1nnc(-c2cccs2)o1)c1ccco1	SIAE primary 19.4 | SIAE inh conf inactive
CCn1c(CO)nc2c1c(=O)[nH]c(=O)n2Cc1ccccc1	SIAE primary 20 | SIAE inh conf inactive
Cc1cc(S(=O)(=O)c2ccc([N+](=O)[O-])cn2)ccc1Br	SIAE primary 24 | SIAE inh conf inactive
CCOc1ccc(Nc2nc(N)c([N+](=O)[O-])c(NCc3ccccc3)n2)cc1	SIAE primary 20 | SIAE inh conf 32
COc1ccccc1CCn1cnc(-c2ccccc2F)c1CC(C)C	none (no result: HTRA1 inhibitor, PAD4 inh)
CSC1=NC(C)(C)C=C(/C=C/c2ccc(Cl)cc2)N1	SIAE primary 17.4 | SIAE inh conf inactive
COc1ccccc1OCC(=O)NCCNC(=O)COc1ccccc1OC	none
CC(C)(C)OC(=O)N1CCC[C@@H]1C(=O)N1CCC[C@H]1C(=O)NCc1ccccc1	none (no result: HTRA1 inhibitor, PAD4 inh)
c1ccc([C@H]2CNCCN2CCc2cccc3ccccc23)cc1	SIAE primary 23 | SIAE inh conf inactive
CC(C)c1ccc(NC(=O)/C(C#N)=C/c2ccncc2)cc1	SIAE primary 18.1 | SIAE inh conf inactive
